From ChEMBL document CHEMBL4765243, “Discovery of Novel Bromophenol-Thiosemicarbazone Hybrids as Potent Selective Inhibitors of Poly(ADP-ribose) Polymerase-1 (PARP-1) for Use in Cancer” (J Med Chem, 2019)
Activity calls are given as the source filed them. The rule behind the calls is not given here.

Tests used:
[1] = biological target: T1, Poly [ADP-ribose] polymerase 1 (Homo sapiens, UniProt P09874); assay: Inhibition of PARP-1 in human SKOV3 cells assessed as inhibition of H2O2-induced poly-ADP ribose formation preincubated for 4 hrs followed by H2O2 addition and incubated overnight by Alexa Fluor 488 staining based confocal microscopic analysis; type: cell-based; conditions: SK-OV-3, in the assay text read “incubated for 5 mins” for “incubated overnight”
T1 sequence (P09874 whole entry): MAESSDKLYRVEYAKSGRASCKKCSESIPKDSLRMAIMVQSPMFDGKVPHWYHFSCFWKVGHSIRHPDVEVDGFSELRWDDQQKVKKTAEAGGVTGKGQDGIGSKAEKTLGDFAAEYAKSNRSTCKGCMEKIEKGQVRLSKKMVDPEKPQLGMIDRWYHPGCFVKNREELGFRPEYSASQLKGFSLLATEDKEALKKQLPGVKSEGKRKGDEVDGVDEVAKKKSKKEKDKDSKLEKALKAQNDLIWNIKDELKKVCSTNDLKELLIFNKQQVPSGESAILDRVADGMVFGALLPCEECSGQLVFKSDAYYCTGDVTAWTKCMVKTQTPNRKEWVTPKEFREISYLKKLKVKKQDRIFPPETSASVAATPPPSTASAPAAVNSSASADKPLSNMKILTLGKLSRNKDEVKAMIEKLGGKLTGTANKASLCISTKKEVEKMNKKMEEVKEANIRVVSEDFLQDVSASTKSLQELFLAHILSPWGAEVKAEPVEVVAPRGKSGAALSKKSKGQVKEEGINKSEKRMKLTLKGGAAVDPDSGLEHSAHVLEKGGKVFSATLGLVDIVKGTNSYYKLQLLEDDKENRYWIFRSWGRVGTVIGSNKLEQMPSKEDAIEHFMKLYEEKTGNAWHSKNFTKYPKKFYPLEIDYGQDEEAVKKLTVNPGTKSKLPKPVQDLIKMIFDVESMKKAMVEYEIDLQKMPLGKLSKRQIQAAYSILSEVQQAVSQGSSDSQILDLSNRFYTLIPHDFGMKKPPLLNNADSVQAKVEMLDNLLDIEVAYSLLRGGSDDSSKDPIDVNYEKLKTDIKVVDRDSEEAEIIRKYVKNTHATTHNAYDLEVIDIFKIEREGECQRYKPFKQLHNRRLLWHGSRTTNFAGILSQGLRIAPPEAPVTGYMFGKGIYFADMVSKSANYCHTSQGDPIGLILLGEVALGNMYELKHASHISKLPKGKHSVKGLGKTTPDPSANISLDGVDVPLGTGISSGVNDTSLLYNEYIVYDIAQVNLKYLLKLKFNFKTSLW
Summary of the method: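 SK-OV-3 cells were seeded in 96-well plates and grown for 24 h, exposed to compound for 4 h, then to 10 mM H2O2 for 5 min. Cells were fixed and incubated with anti-PAR primary antibody overnight at 4 °C, then with Alexa Fluor 488 secondary antibody. Nuclei were stained with 1 % DAPI and imaged by confocal microscopy.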

SK-OV-3 [2] = assay: Antiproliferative activity against human SK-OV-3 cells assessed as cell growth inhibition at 20 uM incubated for 48 hrs by MTT assay relative to control; type: functional
HepG2 = assay: Antiproliferative activity against human HepG2 cells assessed as cell growth inhibition incubated for 48 hrs by MTT assay; type: functional, cell-based; conditions: HepG2, 48 h
Summary of the method: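 Cells seeded in 96-well plates and exposed to compounds for 48 h; viability read by MTT. Each experiment repeated three times. SK-OV-3 grown in McCOY's 5A, Bel-7402 and HL-7702 in RPMI-1640, HepG2 in DMEM, Caco-2 in MEM.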

SK-OV-3 [3] = assay: Antitumor activity against human SKOV3 cells xenografted in Balb/c nude mouse assessed as tumor growth inhibition administered orally for 21 days and measured every third day; type: functional, cell-based; conditions: dose 25-50 mg/kg, time 21.0 day
Summary of the method: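 Female BALB/c nu/nu mice, 6-8 weeks old, kept under SPF conditions. Each received 5×10^6 SK-OV-3 cells s.c. At 80–120 mm3 tumour volume, mice were split into four groups (n=6). […] Caliper measurement every three days; volume = X × (Y2/2).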

[4] = biological target: T1, Poly [ADP-ribose] polymerase 1; assay: Inhibition of PARP-1 in human SKOV3 cells assessed as increase in gammaH2AX expression level by immunofluorescence analysis; type: cell-based; conditions: SK-OV-3
SK-OV-3 [5] = assay: Antitumor activity against human SKOV3 cells xenografted in Balb/c nude mouse assessed as increase in gamma-H2AX protein expression in tumor at 25 to 50 mg/kg, po for 21 days by western blot analysis; type: functional, organism-based; conditions: dose 25-50 mg/kg, time 21.0 day
Summary of the method: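 SK-OV-3 xenografts in female BALB/c nude mice were dosed orally at 25 or 50 mg/kg in 0.5% CMC-Na for 21 days. Tumours were then snap-frozen in liquid nitrogen or fixed in 10% neutral-buffered formalin. Analysis used western blotting, H&E and immunohistochemistry on paraffin sections (Ki67, γ-H2AX).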

SK-OV-3 [6] = assay: animal or person; conditions: Mus musculus, SK-OV-3, po, 504 h, read-out: INH
SK-OV-3 [7] = assay: Induction of cell cycle arrest in human SKOV3 cells assessed as accumulation at G2/M phase incubated for 48 hrs by propidium iodide staining based flow cytometry analysis; type: functional
Summary of the method: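 SK-OV-3 cells in 6-well plates incubated 24 h, then treated 48 h. Cells harvested, fixed, stained with propidium iodide and analysed by flow cytometry.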

[8] = biological target: T1, Poly [ADP-ribose] polymerase 1; assay: Inhibition of PARP-1 in human SKOV3 cells assessed as decrease in MCM4 protein expression level at 2.5 to 10 uM incubated for 48 hrs by western blot analysis; type: cell-based; conditions: SK-OV-3, dose 2.5-10 µM
Summary of the method: (§1)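 SK-OV-3 cells were grown in McCOY's 5A, seeded in 6-well plates and treated for 48 h. Lysate proteins were separated by 8-15 % SDS-PAGE and transferred to PVDF membranes. Membranes were blocked in 5 % nonfat milk, probed with primary antibody overnight at 4 °C and with HRP secondary antibody for 1 h at room temperature, then detected by enhanced chemiluminescence. Images are representative of 3 independent experiments.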

[9] = Half-life in Sprague-Dawley rat at 10 mg/kg, po by LC/MS/MS analysis; type: ADME, organism-based; conditions: in vivo
Summary of the method: (§2)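 Male Sprague-Dawley rats, 4 per group, dosed once orally at 10 mg/kg or intravenously at 2 mg/kg. Blood taken from the saphenous vein for plasma. Drug levels measured by LC-MS-MS, with parameters derived by noncompartmental analysis.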

SK-OV-3 [10] = assay: Induction of ROS generation in human SKOV3 cells assessed as fold increase in ROS level at 5 uM incubated for 48 hrs by DCFH-DA staining based flow cytometry relative to control; type: functional
[11] = MRT in Sprague-Dawley rat at 2 mg/kg, iv by LC/MS/MS analysis; type: ADME, organism-based; conditions: in vivo; summary of the method: as §2
[12] = Subacute toxicity in SPF Kunming mouse assessed as change in heart at 1000 mg/kg, po administered for 14 days by H and E staining based microscopic analysis; type: organism-based; conditions: in vivo, 336 h, time 14 day
Summary of the method: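 Twenty SPF Kunming mice (18 - 22 g), half male and half female, randomised into 2 groups of 5 males + 5 females. Treated group dosed orally at 1000 mg/kg once daily for 14 days. Death, clinical signs and body weight monitored. After 14 days: isoflurane anaesthesia, decapitation, tissues collected for H&E histology.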

[13] = Acute toxicity in SPF Kunming mouse assessed as lethal dose administered orally as single dose and measured upto 14 days post drug administration; conditions: in vivo, po, time <=14 day
Summary of the method: (§3)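 Single oral dose groups at 0 (physiological saline blank, equal volume), 100, 500 and 1000 mg/kg. Mice housed with free access to water and food in stainless cages, 25 ± 1 °C, 12-h light/dark cycle. Survival, body weight and abnormalities recorded up to 14 days post-treatment.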

SK-OV-3 [14] = assay: Induction of ROS generation in human SKOV3 cells assessed as fold increase in ROS level at 10 uM incubated for 48 hrs by DCFH-DA staining based flow cytometry relative to control; type: functional
Caco-2 = assay: Antiproliferative activity against human Caco-2 cells assessed as cell growth inhibition at 20 uM incubated for 48 hrs by MTT assay relative to control; type: functional
SK-OV-3 [15] = assay: Induction of apoptosis in human SKOV3 cells assessed as decrease in Bcl-2 expression at 2.5 to 10 uM incubated for 48 hrs by western blot analysis; type: functional, cell-based; conditions: dose 2.5-10 µM
[16] = Acute toxicity in SPF Kunming mouse assessed as change in body weight at 100 to 1000 mg/kg, po administered as single dose and measured upto 14 days post drug administration; type: organism-based; conditions: in vivo, 336 h, dose 100-1000 mg/kg, time <=14 day; summary of the method: as §3
[17] = Half-life in Sprague-Dawley rat at 2 mg/kg, iv by LC/MS/MS analysis; type: ADME, organism-based; conditions: in vivo; summary of the method: as §2
SK-OV-3 [18] = assay: Induction of apoptosis in human SKOV3 cells at 2.5 to 10 uM incubated for 48 hrs by annexin V-FITC/PI based flow cytometric analysis; type: functional, cell-based; conditions: dose 2.5-10 µM
Summary of the method: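 SK-OV-3 cells treated 48 h, then harvested, stained with Annexin V/PI and analysed by flow cytometry.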

[19] = biological target: T1, Poly [ADP-ribose] polymerase 1; assay: Inhibition of PARP-1 in human SKOV3 cells assessed as decrease in MCM3 protein expression level at 2.5 to 10 uM incubated for 48 hrs by western blot analysis; type: cell-based; conditions: SK-OV-3, dose 2.5-10 µM; summary of the method: as §1
[20] = Cmax in Sprague-Dawley rat at 2 mg/kg, iv by LC/MS/MS analysis; type: ADME, organism-based; parameters: route intravenous, dose 2 mg/kg; conditions: in vivo; summary of the method: as §2
[21] = biological target: T1, Poly [ADP-ribose] polymerase 1; assay: Inhibition of PARP-1 in human SKOV3 cells assessed as decrease in MCM6 protein expression level at 2.5 to 10 uM incubated for 48 hrs by western blot analysis; type: cell-based; conditions: SK-OV-3, dose 2.5-10 µM; summary of the method: as §1

For `COc1cc(/C=N/NC(N)=S)c(Br)c(Br)c1OC`, the inhibition [1] was “Active”, the inhibition at 20 µM (SK-OV-3 [2]) was 100% and the IC50 (HepG2) was 4.6 µM. For the same compound, the inhibition (SK-OV-3 [3]) was “Dose-dependent effect”, the inhibition [4] was “Active” and the Activity (SK-OV-3 [5]) was “Active”. For the same compound, the inhibition in vivo at 25 mg/kg (SK-OV-3 [6]) was 70%, the Activity (SK-OV-3 [7]) was “Dose-dependent effect” and the inhibition [8] was “Active”. The half-life [9] was 2.6 h, the “fold change (FC)” value (SK-OV-3 [10]) was 2.51 and the MRT [11] was 1.14 h. For the same compound, the Activity [12] was “Non-Toxic”, the LD50 at 336 h [13] was 1000 mg/kg and the “fold change (FC)” value (SK-OV-3 [14]) was 3.04. For the same compound, the inhibition at 20 µM (Caco-2) was 59.6%, the Activity (SK-OV-3 [15]) was “Active” and the Activity [16] was “Non-Toxic”. The half-life [17] was 0.79 h, the Activity (SK-OV-3 [18]) was “Active” and the inhibition [19] was “Active”. The Cmax [20] was 1250 nM and the inhibition [21] was “Active”.
